Data as given in ChEMBL document CHEMBL4382271, “Eucalypglobulusals A-J, Formyl-Phloroglucinol-Terpene Meroterpenoids from Eucalyptus globulus Fruits” (J Nat Prod, 2018).
Calls of active or inactive are those of the source. The rule behind the calls is not given here.

Legend:
HCT-116 = assay: Cytotoxicity against human HCT116 cells by MTT assay; type: functional, cell-based
CCRF-CEM = assay: Cytotoxicity against human CCRF-CEM cells by MTT assay; type: functional, cell-based
DU-145 = assay: Cytotoxicity against human DU145 cells by MTT assay; type: functional, cell-based
Huh-7 = assay: Cytotoxicity against human HuH7 cells by MTT assay; type: functional, cell-based
A549 = assay: Cytotoxicity against human A549 cells by MTT assay; type: functional, cell-based
[1] = target: T1, DNA topoisomerase I (Bos taurus) (UniProt F1MN93); assay: Inhibition of calf thymus topoisomerase-1-mediated supercoiled pBR322 DNA relaxation at 50 uM after 30 mins by agarose gel electrophoresis assay relative to control
T1 sequence (whole entry): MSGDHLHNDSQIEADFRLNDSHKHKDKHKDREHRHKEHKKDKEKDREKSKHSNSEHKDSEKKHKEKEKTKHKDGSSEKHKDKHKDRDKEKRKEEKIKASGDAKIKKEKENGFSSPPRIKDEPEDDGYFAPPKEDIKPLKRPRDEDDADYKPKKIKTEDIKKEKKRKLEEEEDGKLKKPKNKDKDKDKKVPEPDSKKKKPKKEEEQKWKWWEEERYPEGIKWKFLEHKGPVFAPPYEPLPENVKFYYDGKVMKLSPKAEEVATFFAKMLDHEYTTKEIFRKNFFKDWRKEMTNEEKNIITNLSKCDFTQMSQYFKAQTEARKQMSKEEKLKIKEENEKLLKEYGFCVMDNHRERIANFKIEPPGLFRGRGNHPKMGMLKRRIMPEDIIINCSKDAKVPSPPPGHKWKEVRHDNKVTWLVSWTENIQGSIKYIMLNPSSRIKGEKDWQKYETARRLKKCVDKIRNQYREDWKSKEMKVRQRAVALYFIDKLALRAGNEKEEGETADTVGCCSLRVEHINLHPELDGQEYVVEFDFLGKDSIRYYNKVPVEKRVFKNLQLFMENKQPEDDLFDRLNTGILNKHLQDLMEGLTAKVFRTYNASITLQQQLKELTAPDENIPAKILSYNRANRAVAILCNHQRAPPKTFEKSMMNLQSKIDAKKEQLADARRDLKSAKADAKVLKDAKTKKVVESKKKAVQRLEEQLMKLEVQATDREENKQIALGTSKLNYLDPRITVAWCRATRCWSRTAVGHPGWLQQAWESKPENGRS
Outline: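 Top1-mediated plasmid relaxation run at 50 μM test concentration. Camptothecin (CPT) was included as reference inhibitor. Inhibition was expressed as percentage ranges from gel band intensities.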

[2] = target: T1, DNA topoisomerase I (Bos taurus); assay: Inhibition of calf thymus topoisomerase-1 assessed as reduction in cleavage complex formation by measuring decrease in nicked form DNA using supercoiled pBR322 DNA as substrate after 30 mins by agarose gel electrophoresis assay
[3] = target: T1, DNA topoisomerase I (Bos taurus); assay: Inhibition of calf thymus topoisomerase-1-mediated supercoiled pBR322 DNA unwinding at 25 uM preincubated with DNA for 10 mins followed by enzyme addition and measured after 30 mins by agarose gel electrophoresis assay
Outline: (§1)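 Top1-mediated unwinding assay with ethidium bromide, a DNA intercalator, as positive control. It tests whether compounds unwind DNA by intercalation.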

[4] = target: T1, DNA topoisomerase I (Bos taurus); assay: Inhibition of calf thymus topoisomerase-1-mediated relaxed pBR322 DNA unwinding at 25 uM preincubated with DNA for 10 mins followed by enzyme addition and measured after 30 mins by agarose gel electrophoresis assay; outline: as §1

Row | SMILES | IC50 (HCT-116) | IC50 (CCRF-CEM) | IC50 (DU-145) | IC50 (Huh-7) | IC50 (A549) | inhibition [1] | inhibition [2] | inhibition [3] | inhibition [4]
1 | CC(C)CC(=O)c1c(O)c(C=O)c(O)c(C[C@@]2(C)CC[C@@H]3[C@@H]2[C@H]2[C@@H](CC[C@@]3(C)O)C2(C)C)c1O [EUCALYPTIN A] | 9.6 µM | > 10 µM | 8.9 µM | > 10 µM | 4.9 µM | > 90% |  |  | 
2 | CC(=O)[C@@]12C=C(C(C)C)CC[C@@]1(C)[C@H]([C@@H](CC(C)C)c1c(O)c(C=O)c(O)c(C=O)c1O)C[C@H]2O |  |  |  |  |  |  | Dose-dependent effect | inactive | inactive
3 | CC(C)C[C@@H](c1c(O)c(C=O)c(O)c(C=O)c1O)[C@@]1(C)CC[C@@H]2[C@@H]1[C@H]1[C@@H](CC[C@@]2(C)O)C1(C)C |  |  |  |  |  |  |  | inactive | inactive
4 | COc1cc([C@@H]2c3cc4c(cc3[C@@H](O[C@@H]3O[C@@H]5CO[C@@H](C)O[C@H]5[C@H](O)[C@H]3O)[C@H]3COC(=O)[C@H]23)OCO4)cc(OC)c1O [ETOPOSIDE] | > 10 µM | 1.1 µM | > 10 µM | 7.4 µM | > 10 µM |  |  |  | 
5 | C=C1/C=C/[C@H](C(C)(C)O)C[C@H]2[C@@H](CC(C)C)c3c(O)c(C=O)c(O)c(C=O)c3O[C@]2(C)CCC1 | > 10 µM | 3.3 µM | > 10 µM | > 10 µM | > 10 µM | 60 to 89% |  |  | 
6 | CC(C)CC(=O)c1c(O)c(C=O)c(O)c(C[C@@]2(C)CC[C@H]3C2=C[C@H](C(C)(C)O)CC[C@H]3C)c1O | > 10 µM | 6.9 µM | > 10 µM | > 10 µM | 5.3 µM | > 90% |  |  | 
7 | CC[n+]1c(-c2ccccc2)c2cc(N)ccc2c2ccc(N)cc21 |  |  |  |  |  |  |  | Active | Active
8 | C=C(C)[C@@H]1C=C2[C@@H](C)CC[C@@H](Cc3c(O)c(C=O)c(O)c(C(=O)CC(C)C)c3O)[C@]2(C)CC1 | 9.6 µM | > 10 µM | > 10 µM | > 10 µM | 5.2 µM | > 90% |  |  | 
9 | CC[C@@]1(O)C(=O)OCc2c1cc1n(c2=O)Cc2cc3ccccc3nc2-1 [CAMPTOTHECIN] | 0.013 µM | 0.002 µM | 0.016 µM | 0.0023 µM | 0.04 µM | > 90% |  |  | 
